S100A4 inh HTS: blocks human S100A4 binding to myosin IIA peptide. P26447. S100A4/TAMRA-MyoIIA peptide fluorescence polarization. inhibition, % at 10.7 µM. 0.14% of 360,000 active. AID 652163;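 active means mean inhibition of at least 70% across replicates, with every replicate also reaching that level; inconclusive means mean inhibition reaches 70% but some replicates fall short; inactive means mean inhibition below 70%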
Target sequence (P26447 whole entry, looked up): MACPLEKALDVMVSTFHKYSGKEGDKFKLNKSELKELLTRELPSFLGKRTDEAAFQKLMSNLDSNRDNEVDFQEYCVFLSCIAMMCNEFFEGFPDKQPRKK
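Compound dosing: one dose per compound; test system: human S100A4 monomer with TAMRA-labelled myosin IIA peptide; probe or stimulus: TAMRA-labelled myosin IIA heavy-chain peptide probe, 5 nM; medium: HEPES buffer with Ca2+, pH 7.2; schedule: 5 min incubation before reading; benchmarks: neutral control DMSO, positive control TFP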
Ecoli rRNA inh: selective bacterial rRNA inhibition in E. coli; E. coli WT GFP vs humanized-ribosome RFP mutants, fluorescence, 24 h; active compounds read low; DMSO median 0, no signal -100; GFP signal change (wild-type ribosome), % (concentration not given with the values); 1.6% of 350,000 active; AID 720706;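 active means significant combined selectivity score with lowered wild-type GFP, culture density cut under 30%, mutant RFP and density less affected; inactive means any of these conditions unmet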
Cneo AK release: Cryptococcus neoformans lysis via adenylate kinase release; lysis activity, % at 15 µM; 0.2% of 360,000 active; C. neoformans lysis, adenylate kinase release luminescence, 4 h; normalised: neutral wells 0, clomiphene wells 100; AID 651654;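 active means mean lysis activity across replicates of at least 80%, whatever share of replicates individually reach that level; inactive means mean lysis activity below 80%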
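Schedule: static 4 h at 37 °C with compound, 1 h detection; system: C. neoformans cells; benchmarks: Clomiphene as positive control; buffer or medium: fresh YPD medium; measure: luminescence rise reflecting yeast cell lysis; measured by: luminescent adenylate kinase detection reagent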
DENV2 CPE: protects cells from dengue virus 2 cytopathic effect | DENV2-infected cells, cytopathic effect rescue, plate reader | 1.7% of 350,000 active | CPE inhibition, % at 9.99 µM | AID 651640; in the data active means CPE inhibition above about 20%, passing the limit was not always enough; inconclusive means no clear call, values can overlap the other calls; tested in BHK-21 cells;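 further: 0% = median of neutral control wells and 100% = median of positive control wells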
MLL AF4-AF9 inh: inhibitors of human MLL-AF4/AF9 interaction; AlphaScreen, biotin-AF4 peptide binding to FLAG-AF9; inhibition, % at 10 µM; 0.47% of 350,000 active; AID 651704;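 active means every replicate reaching a set inhibition limit, whatever the replicate mean, cut at about 25% in these data; inconclusive means mean inhibition reaches that limit but some replicates miss it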;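 further: 0% = plate neutral control median and 100% = total signal loss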
Target sequence (P42568 whole entry, looked up): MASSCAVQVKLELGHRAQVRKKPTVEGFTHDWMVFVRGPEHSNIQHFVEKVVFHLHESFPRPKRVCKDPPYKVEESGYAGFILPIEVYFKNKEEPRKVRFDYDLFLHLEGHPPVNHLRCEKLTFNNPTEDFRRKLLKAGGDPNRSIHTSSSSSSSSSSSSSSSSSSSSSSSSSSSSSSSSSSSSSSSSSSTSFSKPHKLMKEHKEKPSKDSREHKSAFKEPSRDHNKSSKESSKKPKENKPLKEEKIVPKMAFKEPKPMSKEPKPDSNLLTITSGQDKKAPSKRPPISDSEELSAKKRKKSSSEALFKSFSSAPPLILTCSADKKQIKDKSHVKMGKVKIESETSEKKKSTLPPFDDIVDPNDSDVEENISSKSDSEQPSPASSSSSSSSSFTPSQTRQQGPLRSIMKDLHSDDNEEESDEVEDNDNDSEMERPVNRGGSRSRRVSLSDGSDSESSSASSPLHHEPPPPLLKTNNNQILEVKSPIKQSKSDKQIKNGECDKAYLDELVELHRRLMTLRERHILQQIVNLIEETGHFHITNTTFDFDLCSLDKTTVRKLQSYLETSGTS
PfHsp90 yeast 2: growth inhibition of yeast expressing Plasmodium Hsp90 | AID 504621 | 0.32% of 310,000 active | S. cerevisiae expressing PfHsp90, BacTiter-Glo ATP, 48 h; yeast lacking PDR1 and PDR3 efflux regulators | inhibition, % at 9.4 µM;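 active means every replicate shows inhibition above about 80%, whatever the replicate mean, limit read from the data; inconclusive means mean inhibition reaches the set limit but some replicate falls short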;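 further: 0% = DMSO neutral controls and 100% = 20 µM radicicol positive controls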
The depositor's hits bear a star; ? = inconclusive; . = no result shown; ! = not confirmed by another sample. This is a sample that favours compounds with a hit; in the whole collection about 3.2% have one here.

SMILES	S100A4 inh HTS	Ecoli rRNA inh	Cneo AK release	DENV2 CPE	MLL AF4-AF9 inh	PfHsp90 yeast 2
Cc1cccc(-c2ccc([C@H]3[C@H]4CN(C(=O)c5ccncc5)CCCCN4[C@H]3CO)cc2)c1	4	5	5	22*	11	.
COc1cccc(CN2CC3(CCN(CC4CC4)CC3)c3c([nH]c4cc(OC)ccc34)[C@H]2CO)c1	.	2	.	1	3	.
C[C@@H]1CCCCO[C@H](CN(C)Cc2ccc(C(F)(F)F)cc2)[C@@H](C)CN([C@@H](C)CO)C(=O)c2cc(NS(=O)(=O)c3ccccc3)ccc2O1	-15	-12	-9	4	1	.
CCN(CC)c1ccc(NC(=O)Nc2ccc(C(C)=O)cc2)cc1	.	.	-1	.	.	.
CNC[C@H]1Oc2ccc(NC(=O)Cn3cnnn3)cc2C(=O)N([C@@H](C)CO)C[C@H]1C	18	3	-6	32*	-2	.
CCOC(=O)C1=NNC(C(=O)c2ccccc2)C1c1ccc(C)cc1 (configuration not stated)	2	-26*	.	4	3	14
CCCNC(=O)C1(C)CCCN(Cc2ccc(C#N)cc2)C1 (configuration not stated)	-2	5	0	48*	2	.
OCCN1CCN(CCCN2c3ccccc3Sc3ccc(C(F)(F)F)cc32)CC1	2	-62	-2	?	18	11
COC(=O)C(C)Oc1cc(OC(C)C(=O)OC)c2c(-c3ccccc3)cc(=O)oc2c1 (configuration not stated)	1	-24*	1	2	-2	25
O=C(Nc1cccc(-n2cnnn2)c1)C1CCCN(Cc2cccc(C(F)(F)F)c2)C1 (configuration not stated)	-11	-10	-5	-6	3	1
C[C@H]1CN([C@@H](C)CO)C(=O)CCCn2cc(nn2)CO[C@@H]1CN(C)C(=O)Nc1ccc(N2CCCCC2)cc1	-25	4	1	?	38*!	.
O=C(Oc1c(CN2CCOCC2)cc(Cl)c2cccnc12)c1ccccc1Br	-4	-35	2	41*	.	17
O=C(Cc1cccnc1)N1CC2(C1)[C@@H](c1ccccc1)[C@@H](CO)N2C(=O)C1CCOCC1	44	2	.	22*	-1	.
CC(C)C#Cc1cnc2c(c1)C(=O)N([C@H](C)CO)C[C@@H](C)[C@@H](CN(C)C(=O)Nc1ccccc1F)O2	1	6	0	8	-4	.
CCOc1ccc(N2C(=O)/C(=C\c3ccccc3OC)S(=O)(=O)C2c2cccc([N+](=O)[O-])c2)cc1 (configuration not stated)	.	.	.	.	.	110*
COCC(=O)N1C[C@@H](C)[C@H](OC)CN(C)C(=O)c2cc(NC(=O)C3CCC3)ccc2OC[C@@H]1C	-11	3	-1	23*	-1	.
Cc1cc(OC(C)C(=O)NC2CC(C)(C)NC(C)(C)C2)c2c(C)c(C)c(=O)oc2c1 (configuration not stated)	0	15	5	45*	-4	.
Cc1ccc(S(=O)(=O)N2C[C@@H]3N[C@H](C2)C3c2ccc(-c3ccncc3)cc2)cc1 (some centres not stated)	-2	7	.	8	-3	.
C[C@@H]1CN([C@H](C)CO)C(=O)c2cc(NC(=O)CCC(F)(F)F)ccc2O[C@@H](C)CCCCO[C@@H]1CN(C)C(=O)C1CCCCC1	3	-1	46	88*	0	.
O=[N+]([O-])c1ccc(Nc2c3ccccc3nc3ccccc23)cc1	2	-46	.	-5	5	-11
COc1ccc(NC(=O)N(C)C[C@@H]2Oc3ccc(NC(=O)Nc4ccc(F)cc4)cc3CC(=O)N([C@@H](C)CO)C[C@H]2C)cc1	8	-1	-2	13	1	.
C=C1[C@@H](O)[C@H](Cc2ccccc2)N(Cc2ccccc2Br)S1(=O)=O	-3	-23*	-1	3	.	0
CN(C)S(=O)(=O)N1CCN(c2cc(Cl)ccc2Cl)CC1	.	.	2	.	.	2
COC(=O)c1ccc(NC(=O)c2cn(-c3ccccc3)nc2-c2ccncc2)cc1	.	.	-1	.	.	89*
COCC(=O)N1CC2(CN(C(=O)c3cccnc3)C2)c2c([nH]c3cc(OC)ccc23)[C@@H]1CO	8	4	.	2	-5	.
SMILES	S100A4 inh HTS	Ecoli rRNA inh	Cneo AK release	DENV2 CPE	MLL AF4-AF9 inh	PfHsp90 yeast 2
CCCCNC(=O)CCCCn1c(=S)[nH]c2c([nH]c3ccc(OC)cc32)c1=O	0	-6	.	6	-2	-22
CCC(C)Oc1cc(-c2ccnc(Nc3cccc(Cl)c3)n2)ccn1 (configuration not stated)	4	18	-2	2	1	3
O=C(O)c1ccc(N/N=C/c2ccc(-c3cc(Cl)ccc3Cl)o2)cc1	1	-6	2	-5	-6	-39
COc1ccc(NC(=O)N(C)C[C@H]2OCCCC[C@H](C)Oc3ccc(NC(=O)c4ccncc4)cc3C(=O)N([C@@H](C)CO)C[C@@H]2C)cc1	.	-1	-51	49*	.	.
CC1(C)c2ccccc2N2CC(=O)N(CC(N)=O)C21C (configuration not stated)	118*	.	0	.	0	14
COc1cccc(S(=O)(=O)Nc2ccc3c(c2)[C@H]2C[C@H](CC(=O)N(C)C)O[C@@H](CO)[C@H]2O3)c1	-7	2	99*	-3	-2	.
Cn1cccc1-c1cc(C(=O)N/N=C/c2ccccc2Cl)[nH]n1	-9	-22*	-1	1	12	15
O=C(O)c1cccc(-c2ccc(/C=N/Nc3ccc([N+](=O)[O-])cc3)o2)c1	-7	-38*	-1	15	3	-16
CCCc1c(C(=O)NNc2ccccc2OC)cnn1-c1ccccc1	-16	-23*	.	13	-9	9
Cc1ccc(-c2cc(C(=O)N/N=C/c3ccccc3O)n[nH]2)o1	-1	-57	-1	1	-4	-5
CCC(=O)N1CCN(c2ccccc2NC(=S)NC(=O)c2cccc([N+](=O)[O-])c2)CC1	1	-13	.	-2	6	12
CCC(=O)Nc1ccc2c(c1)OC[C@@H](C)N(C(=O)Cc1cccnc1)C[C@@H](C)[C@H](OC)CN(C)C2=O	16	4	0	27*	-1	.
CN1[C@@H]2c3ccc(-c4ccncc4)c(=O)n3C[C@H]1[C@H](CO)[C@H]2C(=O)N1CCC(Cc2ccccc2)CC1	.	-1	-4	25*	.	.
Cc1ccc(S(=O)(=O)N2CC[C@@H]3[C@@H](CO)N(C)c4ccc(-c5ccccc5F)cc4[C@@H]32)cc1	-1	3	1	7	4	.
CN(C)C(=O)C[C@@H]1C=C[C@H](NC(=O)Nc2cccc(F)c2)[C@@H](CO)O1	97*	-1	38	17	-11	.
O=C(Nc1nc2ccc(F)cc2s1)C1=COCCO1	3	-20*	-7	-4	-18	.
Cc1cc2ccccc2n1CCNC(=O)c1ccc(S(=O)(=O)N2CCCCC2)cc1	124*	-1	-1	-7	4	-17
COc1ccc(S(=O)(=O)Nc2ccc3c(c2)CC(=O)N([C@H](C)CO)C[C@H](C)[C@@H](CN(C)CC2CCCCC2)O3)cc1	-2	-5	2	-3	9	.

High-throughput results deposited in PubChem BioAssay by Broad Institute.
